Most compounds without a hit are left out; they make up all but 2.6% or so of the library.
ARFGAP1 inhibitor – inhibitors of rat ARFGAP1 | Q62848 | Arfgap1-stimulated ARF1 GTP hydrolysis, GDP FP detection | inhibition, % at 16.5 µM | actives 0.26% (n = 360,000) | AID 651572;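 active = inhibition above a per-plate limit, mean inhibition of low control wells plus 3 SD, cut at about 25% in these data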
Target sequence (Q62848 1-136 limits assumed): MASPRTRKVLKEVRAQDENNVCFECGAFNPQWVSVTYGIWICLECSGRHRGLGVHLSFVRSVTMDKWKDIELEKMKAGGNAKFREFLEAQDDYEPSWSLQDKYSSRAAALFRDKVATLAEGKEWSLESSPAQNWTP
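Repeats: one replicate per compound; assay system: rat Arfgap1 catalytic domain, aa 1-136; times: enzyme reaction 120 min at 25 °C after 20 min preincubation; detection: FP of antibody-bound GDP Alexa 633 tracer, ex 620/em 688 nm; benchmarks: high control wells lacking Arfgap1, low control full reaction with DMSO; reagent: human ARF1(Δ1-17)-GTP substrate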
VIM-2 inhibitor – inhibitors of Pseudomonas aeruginosa VIM-2 metallo-beta-lactamase | purified VIM-2, nitrocefin hydrolysis, epi-absorbance fluorescence | inhibition, % at 5.6 µM | actives 0.89% (n = 290,000) | AID 1527;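 active = inhibition above the mean of all tested compounds plus 3 SD, cutoff set per screening run, cut at about 7.5% in these data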;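 also: red hydrolysis product quenches plate fluorescence so inhibitors raise well fluorescence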
PHOSPHO1 block – PHOSPHO1 (human) inhibition. Q8TCT1. recombinant PHOSPHO1, absorbance phosphatase assay. inhibition, % at 13.3 µM. actives 1.1% (n = 290,000). AID 1565; in the data active = inhibition above about 60%
Calb FLC – affects C. albicans growth with fluconazole; C. albicans CaCi-2 + fluconazole, Alamar Blue growth, 48 h; growth inhibition, % (no concentration beside the values); actives 0.57% (n = 300,000); AID 1979;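 active = growth inhibition above about 58% in most replicates, limit read from the data, passing the limit was not always enough; inconclusive = exactly half the replicates above a set limit; inactive = most replicates below a set limit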;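 also: all wells also contain fluconazole at 8 µg/ml as a sub-toxic cotreatment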
ASAP1 inh – ASAP1 ArfGAP inhibition | Q9ULH1 | actives 0.19% (n = 360,000) | inhibition, % at 16.5 µM | ASAP1-stimulated ARF1 GTP hydrolysis, GDP FP detection; in the data active = inhibition above about 25%
Target sequence (Q9ULH1 325-724 limits assumed): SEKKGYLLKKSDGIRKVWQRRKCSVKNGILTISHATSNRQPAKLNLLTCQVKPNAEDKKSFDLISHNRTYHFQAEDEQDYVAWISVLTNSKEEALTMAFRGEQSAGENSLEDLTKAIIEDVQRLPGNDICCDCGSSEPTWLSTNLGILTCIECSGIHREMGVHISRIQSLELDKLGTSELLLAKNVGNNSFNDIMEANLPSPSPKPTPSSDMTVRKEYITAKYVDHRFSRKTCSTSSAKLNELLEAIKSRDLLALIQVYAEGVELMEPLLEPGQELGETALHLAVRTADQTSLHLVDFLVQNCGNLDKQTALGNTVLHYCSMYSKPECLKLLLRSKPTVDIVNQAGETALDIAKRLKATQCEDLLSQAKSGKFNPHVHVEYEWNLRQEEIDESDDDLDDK
IMP-1 inh – blocks Pseudomonas aeruginosa IMP-1 metallo-beta-lactamase; purified IMP-1, nitrocefin hydrolysis, epi-absorbance fluorescence; actives 0.45% (n = 290,000); AID 1556; inhibition, % at 5.6 µM;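 active = inhibition above the mean plus 3 SD of all compounds in the same screening run, cut at about 4.5% in these data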
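Assay system: purified IMP-1; Quantity: IMP-1 0.2 nM before substrate addition; Medium: HEPES buffer pH 7.1 with ZnSO4 and Brij 35; Incubation: 15 min enzyme–compound preincubation, then 25 min nitrocefin reaction, 25 °C; Signal: fluorescence quenching readout, ex 480/em 530 nm; Controls: DMSO with and without IMP-1; Repeats: singlicate testing.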
Numbers stand for hits; n = inactive; u = inconclusive; x = not tested or not shown.

SMILES	ARFGAP1 inhibitor	VIM-2 inhibitor	PHOSPHO1 block	Calb FLC	ASAP1 inh	IMP-1 inh
O=[N+]([O-])c1cccc(CNC2CCCCCC2)c1	n	n	n	n	n	n
Cc1scc(C(=O)N/N=C/c2ccc([N+](=O)[O-])o2)c1C	n	n	n	90	n	n
O=C(CSc1ncccc1-c1nc2ccccc2[nH]1)N1CCCCC1	x	n	89	n	x	n
Cc1cc(OC(C)C(=O)NCc2ccncc2)c2c(C)c(C)c(=O)oc2c1 (stereo unspecified)	n	9.3	n	x	n	n
CO[C@@H]1[C@H](O)CC[C@]2(O)CN(c3ccccc3)[C@](C)([C@H](O)CC=C(C)C)[C@@H]12	n	x	x	x	n	x
COC1C(CO)OC(n2c3c(Cl)cccc3c3c4c(c5c6cccc(Cl)c6[nH]c5c32)C(=O)NC4=O)C(O)C1O (stereo unspecified)	n	x	x	x	n	x
COC(=O)[C@]12C[C@H](CC(=O)NCc3cccs3)C(=O)N(Cc3ccc4c(c3)OCO4)C1=C[C@H](COCc1ccccc1)O[C@@H]2C	n	x	x	x	n	x
COC(=O)c1c(NC(=O)c2cccnc2)sc(C(=O)N(C)C)c1C	n	n	n	n	n	n
Cc1cc(=S)[nH]c2ccccc12	n	n	100	n	n	n
Cn1c(=O)cc2c3c(c(N4CCCCC4)ccc31)C(=O)c1ccccc1-2	n	10.4	n	n	n	n
COc1cc(CNC(=O)Nc2nnc([C@H]3C[C@H](O)[C@@H](CO)O3)s2)cc(OC)c1OC	n	x	x	x	n	x
O=C(O)CCSc1nc2ccc(Br)cc2[nH]1	n	n	66.3	n	n	n
Oc1cccc2ccc(Nc3ccccn3)nc12	n	n	n	103	n	n
CCCOc1ccc(CCc2n[nH]c(=S)n2Cc2ccccc2)cc1	n	n	79	n	n	n
Cn1c(-c2ccc(-c3ccccc3)cc2)c[nH]c1=S	n	n	95	n	n	n
Cc1c(C2Nc3ccccc3C2C)[nH]c2ccccc12 (stereo unspecified)	n	x	x	x	n	x
COc1ccc(Nc2nnc(SCC(=O)NC3CCCC3)s2)cc1	n	x	x	x	n	x
Cc1cc2nc(-c3ccc(C#N)cc3)c(Cc3ccsc3)n2c(C)c1Br	n	x	x	x	n	x
COc1c(Cl)cc(C(=O)NN)cc1Cl	n	n	n	n	n	n
Cc1sc2nc(SCC(=O)c3cc(C)n(CC4CCCO4)c3C)n(C(C)C)c(=O)c2c1C (stereo unspecified)	n	n	79	n	n	n
Cc1cc(Br)cn2c(Cc3ccsc3)c(-c3ccc(F)cc3)nc12	n	x	x	x	n	x
S=C(NCc1ccccn1)Nc1cccc(Cl)c1	n	n	n	n	n	n
CC(C)(C)c1ccc(C#C[C@@H]2C=C[C@@H](O)[C@@H](CO)O2)cc1	n	x	x	x	n	x
COc1ccc(NC(=S)Nc2ccc3nc(C)c(C)nc3c2)cc1	n	n	n	n	n	n
O=C(NCCCN1CCN(c2cccc(Cl)c2)CC1)C1CCC(=O)N1Cc1ccccc1Cl (stereo unspecified)	n	n	n	n	n	6.5
SMILES	ARFGAP1 inhibitor	VIM-2 inhibitor	PHOSPHO1 block	Calb FLC	ASAP1 inh	IMP-1 inh
Cc1c(C(=O)NCc2cccc(C(F)(F)F)c2)sc(=O)n1Cc1ccc(S(=O)(=O)N(C)C)cc1	n	x	x	x	n	x
C/C(=N\NS(=O)(=O)c1ccc(C)c([N+](=O)[O-])c1)c1cc2ccccc2o1	n	n	79	n	n	n
O=C(NCc1ccccc1)[C@@H]1CCCN1C(=O)[C@H]1CCCN1C(=O)c1ccc(F)cc1	n	x	x	x	n	x
CC1(C)CC(=O)C=C(C2CC2)C1=O	n	x	x	x	n	x
COCCCNC(=S)Nc1ccccc1[N+](=O)[O-]	n	n	60	n	n	n
COc1cccc(C(C(=O)NC2CCCC2)N2CCN(c3ncccc3C#N)CC2)c1OC (stereo unspecified)	n	x	x	x	n	x
CCOC(=O)c1cnc(-n2cc(C)cn2)nc1NCc1ccc2c(c1)OCO2	n	8.1	n	n	n	n
CCCCN1CC(COCc2ccccc2)Oc2cccc(OCc3ccc(OC)cc3)c2S1(=O)=O (stereo unspecified)	n	x	x	x	n	x
O=C(Cn1nc(C(F)F)cc1C(F)F)NNC(=S)Nc1ccc(F)cc1	n	n	73	n	n	n
CCCCCCCCN1C(=O)[C@H](CC(=O)NCc2cccc3ccccc23)C[C@@]2(C(=O)OCC)CCC=C12	n	x	x	x	n	x
O=C(O)[C@H](Cc1ccccc1)N1C(=O)c2c(Cl)c(Cl)c(Cl)c(Cl)c2C1=O	n	8.5	n	n	n	n
Nc1nc2cc3c(cc2cc1C(=O)NCCc1c[nH]c2ccccc12)OCO3	n	x	x	x	n	x
COC(=O)c1sccc1-n1cc2c(c1-c1ccccc1)c(=O)n(C)c(=O)n2C	n	x	x	x	n	x
c1ccc(-c2ccccc2OCCCN2CCCCCC2)cc1	n	n	n	90	n	n
COc1cc(CN2C[C@@H](CO)O[C@@H](n3cnc4c(N5CCOCC5)ncnc43)C2)cc(OC)c1OC	n	x	x	x	n	x
O=C(/C=C/c1ccc(NC(=O)c2ccccc2-c2ccccc2C(=O)O)cc1)c1ccccc1	n	n	n	98.2	n	n
Cc1ccc(-n2nc3c(c2NC(=O)c2c(-c4ccccc4Cl)noc2C)CSC3)cc1	x	n	n	n	x	n
COc1ccc(-c2nnc(Nc3nc4c(OC)cccc4s3)o2)cc1	n	n	n	n	n	n
Cc1[nH]c2ccccc2c1C(=O)CN1CCC(C)CC1	n	n	70	n	n	n
COc1cccc(C=Nc2ccc(N3CCOCC3)cc2)c1O	n	n	n	n	n	n
O=C(NC1CCCCC1)C(c1ccc2ncccc2c1)N(Cc1ccc(F)cc1)C(=O)c1ccc2c(c1)OCCO2 (stereo unspecified)	n	n	n	86.5	n	n
O=C(NNc1ccccc1)C(CCO)C(=O)NNc1ccccc1	n	n	n	100	n	n
O=C(COc1ccc(F)cc1)N(Cc1cccc(Br)c1)C1CCS(=O)(=O)C1 (stereo unspecified)	n	n	65	n	n	n
O=C1N=C(N2CCCCC2)SC1=C1CCCCC1	n	n	n	n	n	n
CCOC(=O)c1c(CN2CCCCC2)n(C)c2cc(Br)c(OC)cc12	n	n	64	n	n	n
SMILES	ARFGAP1 inhibitor	VIM-2 inhibitor	PHOSPHO1 block	Calb FLC	ASAP1 inh	IMP-1 inh
O=C(N/N=C/c1cc(Br)c(O)c(Br)c1)c1cc2c(ccc3ccccc32)o1	n	n	n	109	n	n
CCOc1ccc(C2CC(c3ccc(CC)cc3)n3nc(N)nc3N2)cc1 (stereo unspecified)	n	n	62	n	n	n
O=C(O)c1cc([N+](=O)[O-])ccc1NCc1ccccc1Cl	n	11	n	n	n	n
CC(C)C[C@H]1CN=C(Nc2ccccc2)N1CCCC1CCCCC1	n	n	n	77	n	n
Cc1cccc(C)c1NC(=S)N/N=C1\CC2CC=CC12 (stereo unspecified)	n	n	n	n	n	n
COC(=O)[C@]12C[C@H](CC(=O)NCc3cccs3)C(=O)N(Cc3ccccc3)C1=C[C@H](C1CCCC1)O[C@@H]2C	n	x	x	x	n	x

Compound activity as filed in PubChem BioAssay.
